Measured values as given in article PMC6245472 (Molecules, 2008).

Columns and labels:
[1] = test system: Plasmodium falciparum K1 strain (CQ-resistant); experiment: P. falciparum in vitro parasite growth inhibition; assay type: cell-based; details: for RI (K1/3D7) Resistance Index: ratio of K1 and 3D7 IC50
Outline: (§1)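 Asynchronous culture (65–75% rings, 0.5% parasitemia, 2.5% hematocrit) in RPMI 1640/0.5% Albumax II/5 µM hypoxanthine. Triplicate 3-fold dilutions, 10.0–0.0412 µg/mL, DMSO ≤0.01% final. 37 °C, 5% CO2, 24 h, then [3H]hypoxanthine 0.2 µCi/well for a further 24 h. Plates frozen, harvested, scintillation-counted. IC50 curve-fitted, mean of independent experiments. SI = KB IC50 (72 h, Alamar Blue)/parasite IC50. RI from K1 and 3D7 IC50s.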

[2] = test system: Plasmodium falciparum 3D7 strain (CQ-sensitive); experiment: P. falciparum in vitro parasite growth inhibition; assay type: cell-based
Outline: as §1

In the case of `CCN(CC)CCCC(C)Nc1ccnc2cc(Cl)ccc12` (stereo not drawn) [CQ, Chloroquine diphosphate], the “SI K1 Selectivity Index” value ([1]; (KB IC50)/(K1 IC50)) is reported as 161, the IC50 ([1]; Plasmodium falciparum, K1, read-out: K1 IC50) is reported as 682 nM and the “RI (K1/3D7) Resistance Index” value [1] is reported as 50.52. The “RI (K1/3D7) Resistance Index” value ([1]; listed as chloroquine) was 50, the “SI 3D7 Selectivity Index” value ([2]; (KB IC50)/(3D7 IC50)) was 8150 and the IC50 ([2]; Plasmodium falciparum, 3D7, read-out: 3D7 IC50) was 13.5 nM.
